# According to ChEMBL document CHEMBL1255409, “In vitro activity of ceftaroline against 623 diverse strains of anaerobic bacteria” (2010):
# What was measured:
# Prevotella bergensis = experiment: Antimicrobial activity against Prevotella bergensis under anaerobic conditions after 44 hrs by CLSI-M11-47 protocol based agar dilution method; format: functional; conditions: Hallella bergensis
# Summary of the method: (§1)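 Clinical isolates were stored at −70°C in 20% skim milk and identified phenotypically or by partial 16S rRNA sequencing. Each strain was subcultured twice from frozen stock. Cell paste from 48-h cultures was suspended in brucella broth to a 0.5 McFarland standard. About 10^5 CFU per spot were applied by Steers replicator to agar dilution plates prepared on the day of testing. Plates were incubated 44 h at 37°C in an anaerobic chamber. MIC was taken as the lowest concentration giving complete inhibition or marked reduction of growth versus the drug-free control.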
# Anaerococcus murdochii = experiment: Antimicrobial activity against Anaerococcus murdochii under anaerobic conditions after 44 hrs by CLSI-M11-47 protocol based agar dilution method; format: functional
# Summary of the method: (§2)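 Reference agar dilution per CLSI M11-A7 with plates made on test day. Clinical isolates were stored at −70°C in 20% skim milk, subcultured twice, and 48-h cell paste was suspended in brucella broth to 0.5 McFarland. About 10^5 CFU/spot was applied with a Steers replicator. Plates were incubated 44 h at 37°C anaerobically. MIC was the lowest concentration giving complete inhibition or marked growth reduction versus the drug-free control.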
# Peptoniphilus lacrimalis = experiment: Antimicrobial activity against Peptoniphilus lacrimalis under anaerobic conditions after 44 hrs by CLSI-M11-47 protocol based agar dilution method; format: functional; summary of the method: as §1
# [1] = tested on: Porphyromonas asaccharolytica; experiment: Antimicrobial activity against Porphyromonas asaccharolyticus under anaerobic conditions after 44 hrs by CLSI-M11-47 protocol based agar dilution method; format: functional; summary of the method: as §1
# Collinsella aerofaciens = experiment: Antimicrobial activity against Colinsella aerofaciens under anaerobic conditions after 44 hrs by CLSI-M11-47 protocol based agar dilution method; format: functional; summary of the method: as §2
# Anaerococcus tetradius = experiment: Antimicrobial activity against Anaerococcus tetradius under anaerobic conditions after 44 hrs by CLSI-M11-47 protocol based agar dilution method; format: functional; summary of the method: as §2
# Clostridium tertium = experiment: Antimicrobial activity against Clostridium tertium under anaerobic conditions after 44 hrs by CLSI-M11-47 protocol based agar dilution method; format: functional; summary of the method: as §2
# Clostridium hylemonae = experiment: Antimicrobial activity against Clostridium hylemonae under anaerobic conditions after 44 hrs by CLSI-M11-47 protocol based agar dilution method; format: functional; summary of the method: as §2
# [2] = tested on: Actinomyces neuii subsp. anitratus; experiment: Antimicrobial activity against Actinomyces neuii subsp. anitratus under anaerobic conditions after 44 hrs by CLSI-M11-47 protocol based agar dilution method; format: functional, Winkia neuii subsp. anitrata; conditions: Winkia neuii; summary of the method: as §2
# [3] = tested on: Bacteroides thetaiotaomicron; experiment: Antimicrobial activity against Bacteroides thetaiotaomicron under anaerobic conditions after 44 hrs by CLSI-M11-47 protocol based agar dilution method; format: functional; summary of the method: as §2
# Prevotella nanceiensis = experiment: Antimicrobial activity against Prevotella nanceiensis under anaerobic conditions after 44 hrs by CLSI-M11-47 protocol based agar dilution method; format: functional; conditions: Hoylesella nanceiensis; summary of the method: as §1
# Bacteroides uniformis = experiment: Antimicrobial activity against Bacteroides uniformis under anaerobic conditions after 44 hrs by CLSI-M11-47 protocol based agar dilution method; format: functional; summary of the method: as §2
# [4] = tested on: Prevotella melaninogenica; experiment: Antimicrobial activity against Prevotella melaninogenica under anaerobic conditions after 44 hrs by CLSI-M11-47 protocol based agar dilution method; format: functional; summary of the method: as §1
# Eubacterium cylindroides = experiment: Antimicrobial activity against Eubacterium cylindroides under anaerobic conditions after 44 hrs by CLSI-M11-47 protocol based agar dilution method; format: functional; conditions: Faecalitalea cylindroides; summary of the method: as §2
# [5] = tested on: Lacticaseibacillus rhamnosus; experiment: Antimicrobial activity against Lactobacillus rhamnosus under anaerobic conditions after 44 hrs by CLSI-M11-47 protocol based agar dilution method; format: functional; summary of the method: as §1
# Clostridium perfringens = experiment: Antimicrobial activity against Clostridium perfringens under anaerobic conditions after 44 hrs by CLSI-M11-47 protocol based agar dilution method; format: functional
# Anaerococcus prevotii = experiment: Antimicrobial activity against Anaerococcus prevotii under anaerobic conditions after 44 hrs by CLSI-M11-47 protocol based agar dilution method; format: functional; summary of the method: as §2
# Prevotella bivia = experiment: Antimicrobial activity against Prevotella bivia under anaerobic conditions after 44 hrs by CLSI-M11-47 protocol based agar dilution method; format: functional; summary of the method: as §1
# [6] = tested on: Anaerococcus lactolyticus; experiment: Antimicrobial activity against Anaerococcus lactolyticus under anaerobic conditions after 44 hrs by CLSI-M11-47 protocol based agar dilution method; format: functional; summary of the method: as §2
# Solobacterium moorei = experiment: Antimicrobial activity against Solobacterium moorei under anaerobic conditions after 44 hrs by CLSI-M11-47 protocol based agar dilution method; format: functional; summary of the method: as §1
# Porphyromonas somerae = experiment: Antimicrobial activity against Porphyromonas somerae under anaerobic conditions after 44 hrs by CLSI-M11-47 protocol based agar dilution method; format: functional; summary of the method: as §1
structure (smiles),measurement,setting,value
CCC[C@@H]1C[C@@H](C(=O)N[C@@H]([C@H]2O[C@H](SC)[C@H](O)[C@@H](O)[C@H]2O)[C@H](C)Cl)N(C)C1 [CLINDAMYCIN],MIC50,Prevotella bergensis,≤ 0.03 mg/L
same,MIC90,Prevotella bergensis,128 mg/L
same,MIC50,Anaerococcus murdochii,0.125 mg/L
same,MIC90,Anaerococcus murdochii,64 mg/L
same,MIC50,Peptoniphilus lacrimalis,0.125 mg/L
same,MIC90,Peptoniphilus lacrimalis,64 mg/L
same,MIC50,[1],≤ 0.03 mg/L
same,MIC90,[1],> 128 mg/L
same,MIC50,Collinsella aerofaciens,0.06 mg/L
same,MIC90,Collinsella aerofaciens,2 mg/L
same,MIC50,Anaerococcus tetradius,0.5 mg/L
same,MIC90,Anaerococcus tetradius,128 mg/L
same,MIC50,Clostridium tertium,2 mg/L
same,MIC90,Clostridium tertium,128 mg/L
same,MIC50,Clostridium hylemonae,2 mg/L
same,MIC90,Clostridium hylemonae,128 mg/L
same,MIC50,[2],0.06 mg/L
same,MIC90,[2],128 mg/L
same,MIC50,[3],4 mg/L
same,MIC90,[3],128 mg/L
same,MIC50,Prevotella nanceiensis,≤ 0.03 mg/L
same,MIC90,Prevotella nanceiensis,128 mg/L
same,MIC50,Bacteroides uniformis,4 mg/L
same,MIC90,Bacteroides uniformis,> 128 mg/L
same,MIC50,[4],≤ 0.03 mg/L
same,MIC90,[4],> 128 mg/L
same,MIC50,Eubacterium cylindroides,0.06 mg/L
same,MIC90,Eubacterium cylindroides,2 mg/L
same,MIC50,[5],1 mg/L
same,MIC90,[5],2 mg/L
same,MIC50,Clostridium perfringens,0.25 mg/L
same,MIC90,Clostridium perfringens,1 mg/L
same,MIC50,Anaerococcus prevotii,0.5 mg/L
same,MIC90,Anaerococcus prevotii,128 mg/L
same,MIC50,Prevotella bivia,≤ 0.03 mg/L
same,MIC90,Prevotella bivia,> 128 mg/L
same,MIC50,[6],0.125 mg/L
same,MIC90,[6],64 mg/L
same,MIC50,Solobacterium moorei,0.06 mg/L
same,MIC90,Solobacterium moorei,2 mg/L
same,MIC50,Porphyromonas somerae,≤ 0.03 mg/L
same,MIC90,Porphyromonas somerae,> 128 mg/L
CO/N=C(\C(=O)N[C@@H]1C(=O)N2C(C(=O)O)=C(CSc3nc(=O)c(O)nn3C)CS[C@H]12)c1csc(N)n1 [CEFTRIAXONE],MIC50,Prevotella bergensis,1 mg/L
same,MIC90,Prevotella bergensis,8 mg/L
same,MIC50,Anaerococcus murdochii,0.25 mg/L
same,MIC90,Anaerococcus murdochii,16 mg/L
same,MIC50,Peptoniphilus lacrimalis,0.25 mg/L
same,MIC90,Peptoniphilus lacrimalis,16 mg/L
same,MIC50,[1],0.06 mg/L
same,MIC90,[1],0.06 mg/L
same,MIC50,Collinsella aerofaciens,0.5 mg/L
same,MIC90,Collinsella aerofaciens,2 mg/L
same,MIC50,Anaerococcus tetradius,0.25 mg/L
same,MIC90,Anaerococcus tetradius,0.5 mg/L
same,MIC50,Clostridium tertium,2 mg/L
same,MIC90,Clostridium tertium,64 mg/L
same,MIC50,Clostridium hylemonae,2 mg/L
same,MIC90,Clostridium hylemonae,64 mg/L
same,MIC50,[2],0.125 mg/L
same,MIC90,[2],0.5 mg/L
same,MIC50,[3],> 64 mg/L
same,MIC90,[3],> 64 mg/L
same,MIC50,Prevotella nanceiensis,1 mg/L
same,MIC90,Prevotella nanceiensis,8 mg/L
same,MIC50,Bacteroides uniformis,> 64 mg/L
same,MIC90,Bacteroides uniformis,> 64 mg/L
same,MIC50,[4],2 mg/L
same,MIC90,[4],32 mg/L
same,MIC50,Eubacterium cylindroides,0.5 mg/L
same,MIC90,Eubacterium cylindroides,2 mg/L
same,MIC50,[5],32 mg/L
same,MIC90,[5],64 mg/L
same,MIC50,Clostridium perfringens,0.5 mg/L
same,MIC90,Clostridium perfringens,2 mg/L
same,MIC50,Anaerococcus prevotii,0.25 mg/L
same,MIC90,Anaerococcus prevotii,0.5 mg/L
same,MIC50,Prevotella bivia,2 mg/L
same,MIC90,Prevotella bivia,> 64 mg/L
same,MIC50,[6],0.25 mg/L
same,MIC90,[6],16 mg/L
same,MIC50,Solobacterium moorei,0.5 mg/L
same,MIC90,Solobacterium moorei,2 mg/L
same,MIC50,Porphyromonas somerae,0.015 mg/L
same,MIC90,Porphyromonas somerae,64 mg/L
